Only some compounds are listed: those with a hit (about 1.4% of all), similar ones and a draw of the others.
EBNA-1 inhibitor: EBNA-1 DNA-binding inhibitors, primary screen, biochemical, fluorescence polarization; inhibition, % at 14.8 µM; 0.34% of 300,000 active; AID 1950, 2009; in the data active = inhibition above about 28%
SUMO HTRF inh: inhibitors of in vitro SUMOylation cascade, primary screen, biochemical, HTRF, uHTS; inhibition, % at 35 µM; SUMO-conjugating enzyme UBC9 (Homo sapiens), P63279; HTRF SUMOylation assay, SAE1/SAE2 + UBC9; 0.36% of 290,000 active; AID 2006, 2009; in the data active = inhibition above about 50%, passing the limit was not always enough
Target sequence (P63279 whole entry, looked up): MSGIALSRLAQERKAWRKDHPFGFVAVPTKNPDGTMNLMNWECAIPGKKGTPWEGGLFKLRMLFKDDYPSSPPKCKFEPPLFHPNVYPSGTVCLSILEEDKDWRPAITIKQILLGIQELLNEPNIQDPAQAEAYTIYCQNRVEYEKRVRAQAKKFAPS
HCV NS3 hel inh: inhibitors of HCV NS3 helicase, primary screen, biochemical, Cy5 molecular beacon fluorescence; NS3 helicase DNA unwinding; inhibition, % at 10.9 µM; 0.56% of 290,000 active; AID 1800, 2009;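 active = inhibition above the mean of all tested compounds plus 3 SD, set per campaign, cut at about 35% in these data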
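System: NS3 helicase fragment of HCV / Schedule: 1 h at 25 °C / Control set: DMSO alone as 0% and 110 µM thioflavine S as 100% / Reagent: Cy5/quencher beacon DNA duplex and ATP to start / Technique: Cy5 fluorescence / Replication: singlicate / Evaluation: % inhibition of end-to-start signal ratio versus controls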
HCV core dimer: inhibitors of HCV core protein dimerization, primary screen, biochemical, TR-FRET, high-throughput; TR-FRET GST/Flag-core106 dimerization, 1536-well; inhibition, % at 5 µM; 0.33% of 300,000 active;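 active = inhibition above the mean of all tested compounds plus 3 SD, set per screening campaign, cut at about 45% in these data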
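System: GST-tagged and Flag-tagged HCV core protein residues 1-106 / Input: core106 proteins, GST 13.5 nM and Flag 17 nM / Buffer or medium: KF-containing HEPES buffer, pH 7.45, DTT, CHAPS, BSA / Probe or stimulus: Eu-anti-GST and XL665-anti-Flag labelled anti-tag antibodies / Schedule: 4 h, 22.5 °C incubation / Technique: TR-FRET 671 and 617 nm emission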
ZTA counter: blocks Epstein-Barr virus ZTA, an EBNA-1 counter-screen; inhibition, % at 11 µM; 0.15% of 320,000 active; ZTA-DNA binding, fluorescence polarization; in the data active = inhibition above about 33%
Target sequence (P03206 whole entry, looked up): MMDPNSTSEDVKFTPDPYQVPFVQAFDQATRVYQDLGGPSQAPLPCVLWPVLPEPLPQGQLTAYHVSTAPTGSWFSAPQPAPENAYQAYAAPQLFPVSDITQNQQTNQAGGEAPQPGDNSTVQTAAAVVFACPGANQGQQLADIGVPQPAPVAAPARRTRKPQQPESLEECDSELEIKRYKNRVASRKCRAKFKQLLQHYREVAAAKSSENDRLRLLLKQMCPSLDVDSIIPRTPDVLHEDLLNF
EBNA-1 inh conf: EBNA-1 DNA-binding inhibitors, retest, confirmation, biochemical, fluorescence polarization, triplicate; shares compounds with EBNA-1 inhibitor; Recombinant EBNA-1 DBD, Cy5-DNA fluorescence polarization; inhibition, % at 14.8 µM; 35% of 830 active; AID 2292, 2010;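 active = mean inhibition across replicates above a set limit taken from the earlier primary screen, cut at about 28% in these data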
ZTA DNA inh trip: EBV Zta DNA binding inhibitors, counter-screen for EBNA-1 inhibitor project, biochemical, fluorescence polarization, triplicate; shares compounds with EBNA-1 inhibitor; inhibition, % at 11.1 µM; 830 tested, under 10 active; Zta-ZRE DNA binding, Cy5 fluorescence polarization; AID 2328, 2010;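 active = mean inhibition over triplicates above a set limit taken from the primary EBNA-1 screen, cut at about 37% in these data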;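 also: purified full length Zta protein with Cy5 labeled ZRE DNA probe; inhibitors lower polarization by freeing the labeled DNA probe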
Large screens that a line does not name were inactive (follow-up assays come after a bar, where shown).

Cc1ccc(/C=C2\SC(=S)N(C3CCS(=O)(=O)C3)C2=O)cc1 (stereo not drawn)	none
COc1cc(NC(=S)NC(=O)c2ccc(F)cc2)ccc1NC(=O)c1ccco1	EBNA-1 inhibitor 40 | EBNA-1 inh conf 35 | ZTA DNA inh trip inactive
CCn1c(=N)c(S(=O)(=O)c2ccccc2)cc2c(=O)n3ccccc3nc21	none
O=C1NC(=S)S/C1=C\c1coc2ccccc2c1=O	none
CN(CC(=O)Nc1ccc(F)c(F)c1F)C(=O)C1CCCO1 (stereo not drawn)	none (no result: SUMO HTRF inh, HCV NS3 hel inh)
Cc1ccc(NC(=O)COC(=O)CC2CCCC2)cc1Cl	none
Cc1nc2nc(-c3ccccc3)nn2c(C)c1C	EBNA-1 inhibitor active (no result: SUMO HTRF inh, HCV NS3 hel inh) | EBNA-1 inh conf inactive | ZTA DNA inh trip inactive
COc1cccc(N2CCN(C(=O)CNC(=O)c3sc4ccccc4c3Cl)CC2)c1	none
COc1ccc(NC(=O)COC(=O)c2ccc(OCc3ccccc3Cl)c(OC)c2)c(OC)c1	EBNA-1 inhibitor 32.3 | EBNA-1 inh conf inactive | ZTA DNA inh trip inactive
CCOc1ccc(NC(=O)c2ccc(NC(=S)NC3CC3)cc2)cc1	EBNA-1 inhibitor 38 | EBNA-1 inh conf 28 | ZTA DNA inh trip inactive
COc1ccc(S(=O)(=O)N2CCOCC2)cc1NC(=O)c1cccc(Cl)c1	EBNA-1 inhibitor 40.5 | EBNA-1 inh conf inactive | ZTA DNA inh trip inactive
COc1ccc(NC(=S)Nc2cc(C)[nH]n2)cc1Cl	none
COc1ccc(S(=O)(=O)N2CCOCC2)cc1NC(=O)c1ccc(Cl)cc1	EBNA-1 inhibitor 44.2 (no result: SUMO HTRF inh, HCV NS3 hel inh) | EBNA-1 inh conf 32.1 | ZTA DNA inh trip inactive
CCn1c(SCC(=O)Nc2cccc(NC(C)=O)c2)nc2c([nH]c3ccccc32)c1=O	none
C/C(CC(=O)N1CCN(C=O)CC1)=N\NC(=O)c1ccc([N+](=O)[O-])cc1	none
Cc1ccc(C(=O)NCc2ccco2)cc1Br	none
Cc1ccc(N2CCN(C3=NC(=O)/C(=C\c4cn[nH]c4-c4ccccc4)S3)CC2)cc1	EBNA-1 inhibitor 93.1 | EBNA-1 inh conf 42.7 | ZTA DNA inh trip inactive
O=C(CSc1nc2ccccc2c(=O)n1-c1ccccc1)c1cccc([N+](=O)[O-])c1	EBNA-1 inhibitor 32 (no result: SUMO HTRF inh, HCV NS3 hel inh) | EBNA-1 inh conf inactive | ZTA DNA inh trip inactive
O=C(CN1CCCC1)Nc1c(C(=O)C2CC2)oc2ccccc12	none
COc1ccc(NC(=S)Nc2cc(-c3ccccc3)[nH]n2)cc1Cl	EBNA-1 inhibitor 36 | EBNA-1 inh conf inactive | ZTA DNA inh trip inactive
Brc1ccc(CNc2ccc3ncccc3c2)cc1	none (no result: EBNA-1 inhibitor, HCV core dimer, ZTA counter)
Cc1ccc(-c2nn3c(-c4ccco4)nnc3c3ccccc23)cc1S(=O)(=O)NCC1CCCO1 (stereo not drawn)	EBNA-1 inhibitor 86 | EBNA-1 inh conf inactive | ZTA DNA inh trip inactive
Cn1cc(C[C@H](NC(=O)OC(C)(C)C)C(=O)N[C@@H](CO)Cc2ccccc2)c2ccccc21	none (no result: SUMO HTRF inh, HCV NS3 hel inh)
O=C(CNC(=O)c1ccco1)NCC(=O)OCc1ccc(C(=O)Oc2ccc(Cl)cc2)cc1	EBNA-1 inhibitor 89 | EBNA-1 inh conf inactive | ZTA DNA inh trip inactive
O=C(NCc1csc(-c2cccs2)n1)Nc1cccc(Cl)c1	EBNA-1 inhibitor 28 | EBNA-1 inh conf inactive | ZTA DNA inh trip inactive
CCC(=O)NCc1csc(-c2cccs2)n1	none
COc1c(-c2ccc(O)cc2)oc2cc(O)cc(O)c2c1=O	none (no result: HCV NS3 hel inh)
CCc1c(C)sc2nc(SCC(=O)Nc3cc(C)on3)n(CCOC)c(=O)c12	EBNA-1 inhibitor 34 | EBNA-1 inh conf inactive | ZTA DNA inh trip inactive
O=[N+]([O-])c1ccccc1OCC(O)CN1CCN(CC(O)COc2ccccc2[N+](=O)[O-])CC1 (stereo not drawn)	none
COC(=O)c1cn(NC(=O)/C=C/c2cc(OC)ccc2OC)c(=O)c2ccccc12	EBNA-1 inhibitor 42 | EBNA-1 inh conf inactive | ZTA DNA inh trip inactive
CS(=O)(=O)c1ccc(Cl)c(NC(=O)Cc2c(F)cccc2Cl)c1	EBNA-1 inhibitor 44 | EBNA-1 inh conf 30 | ZTA DNA inh trip inactive
COc1ccc(CCNC(=O)c2cc3ccccc3oc2=O)cc1	none
COc1ccc(-c2ccc(C#N)c(SCC(=O)NCCc3ccccc3)n2)cc1OC	EBNA-1 inhibitor 28 | EBNA-1 inh conf inactive | ZTA DNA inh trip inactive
CCn1c(CNC(=O)C23CC4CC(CC(C4)C2)C3)nnc1SCC(=O)Nc1nnc(C)s1	EBNA-1 inhibitor 42 | EBNA-1 inh conf inactive | ZTA DNA inh trip inactive
COc1c(Cl)cc(C(=O)NCc2ccco2)cc1Cl	none
COc1ccc(N(C(=O)c2ccco2)C(C(=O)NC2CCCC2)c2cccs2)c(OC)c1 (stereo not drawn)	EBNA-1 inhibitor 54.6 | EBNA-1 inh conf inactive | ZTA DNA inh trip inactive
COc1cc(NC(=S)NC(=O)c2cc(C)cc(C)c2)ccc1NC(=O)c1cccs1	EBNA-1 inhibitor 70 | EBNA-1 inh conf inactive | ZTA DNA inh trip inactive
Cc1ccc(S(=O)(=O)N2CCN(C(=O)CCc3c[nH]c4ccccc34)CC2)c(C)c1	none (no result: EBNA-1 inhibitor, SUMO HTRF inh, HCV NS3 hel inh, HCV core dimer)
COc1ccc(-c2cc(C(=O)Nc3cnn(Cc4ccccc4C)c3)no2)cc1OC	EBNA-1 inhibitor 36 | EBNA-1 inh conf inactive | ZTA DNA inh trip inactive
Cc1cccc(NC(=O)CN2C(=O)N/C(=C/c3ccc(C)o3)C2=O)c1	none
CC(=O)Nc1ccc(S(=O)(=O)N2CCN(Cc3nc4sc(C)c(C)c4c(=O)[nH]3)CC2)cc1	EBNA-1 inhibitor 27 | EBNA-1 inh conf 55 | ZTA DNA inh trip inactive
O=C(c1ccco1)N1CCN(C(=O)c2cnn(-c3ccc(Cl)cc3)c2C2CCNCC2)CC1	none
COc1ccc(Nc2nc(Cl)nc(NCc3ccco3)n2)c(OC)c1	EBNA-1 inhibitor 29 | EBNA-1 inh conf inactive | ZTA DNA inh trip inactive
O=C(NCCc1ccc(Cl)cc1)C1CCC(CNc2nc(=S)[nH]c3ccccc23)CC1 (stereo not drawn)	EBNA-1 inhibitor 30 | EBNA-1 inh conf 32 | ZTA DNA inh trip inactive
COc1ccccc1-c1ccc(/C=C2/C=C(C)OC2=O)o1	none
CCCCNC(=O)C1CCC(CNc2nc(=S)[nH]c3ccccc23)CC1 (stereo not drawn)	none
CCOC(=O)[C@@H]1[C@H]2COc3cc(OC)ccc3[C@H]2N2C(=O)N(c3cccc(Cl)c3)C(=O)[C@]12C	EBNA-1 inhibitor 31.5 | EBNA-1 inh conf inactive | ZTA DNA inh trip inactive

Assay outcomes deposited in PubChem by several laboratories.
